From ChEMBL document CHEMBL4834396, “Molecular Recognition and Imaging of Human Telomeric G-Quadruplex DNA in Live Cells: A Systematic Advancement of Thiazole Orange Scaffold To Enhance Binding Specificity and Inhibition of Gene Expression” (J Med Chem, 2021)
Activity calls are given as the source filed them. No cut-off for these calls is given here.

How the values were obtained:
Quadruplex DNA [1] = assay: Binding affinity to telomeric Htg24 G-quadruplex DNA (unknown origin) assessed as equilibrium binding constant at 5 uM at 25 degreeC by […]; format: nucleic-acid assay
In short: (§1)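 Fluorescence titration: ligand 5 μM in 10 mM Tris-HCl pH 7.4 with 60 mM KCl, nucleic acid added until saturation, 25 °C. Keq from nonlinear fit of F/F0 to an independent-site model.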

rRNA = assay: Binding affinity to rRNA (unknown origin) assessed as equilibrium binding constant at 5 uM at 25 degreeC […]; format: nucleic-acid assay; in short: as §1
DNA = assay: Binding affinity to ds26 DNA (unknown origin) assessed as equilibrium binding constant at 5 uM at 25 degreeC by […]; format: nucleic-acid assay; in short: as §1
Quadruplex DNA [2] = assay: Binding affinity to telomeric Telo21 G-quadruplex DNA (unknown origin) assessed as equilibrium binding constant at 5 uM at 25 degreeC by […]; format: nucleic-acid assay
In short: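 Fluorescence titration: ligand at 5 μM in 10 mM Tris-HCl, pH 7.4, with 60 mM KCl, 25 °C. DNA was added slowly until saturation. Keq was obtained by nonlinear fitting of F/F0 to an independent-site model.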

Quadruplex DNA [3] = assay: Binding affinity to c-myc promoter G-quadruplex DNA Pu22 (unknown origin) assessed as equilibrium binding constant at 5 uM at 25 degreeC by […]; format: nucleic-acid assay; in short: as §1
[4] = Water solubility of compound at 25 degreeC; format: physicochemical
In short: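 Solubility in water measured at 25 °C.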

Quadruplex DNA [5] = assay: Binding affinity to telomeric Htg24 G-quadruplex DNA (unknown origin) assessed as emission wavelength at 480 to 483 nm at pH 7.4 by spectrophotometric method; format: nucleic-acid assay
HepG2 = assay: Antiproliferative activity against human HepG2 cells assessed as reduction in cell viability […] by MTT assay; format: functional, cell-based
Quadruplex DNA [6] = assay: Stabilization of telomeric Htg24 G-quadruplex DNA (unknown origin) assessed as inhibition of DNA amplification at 20 uM by PCR analysis; format: nucleic-acid assay
In short: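 Taq polymerase stop assay: Htg24 or its non-G4 mutant template (5 μM) with 2 μM of each oligomer, […] and ligand at 0–20 μM. Cycling was 94 °C for 5 min, then 30 cycles of 94/56/72 °C at 30 s each. Products were resolved on 15% PAGE and stained with SYBR Gold.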

MCF7 = assay: Antiproliferative activity against human MCF7 cells assessed as reduction in cell viability […] by MTT assay; format: functional, cell-based
PC-3 = assay: Antiproliferative activity against human PC-3 cells assessed as reduction in cell viability […] by MTT assay; format: functional, cell-based
Quadruplex DNA [7] = assay: Binding affinity to telomeric Htg24 G-quadruplex DNA (unknown origin) assessed as stroke shift under at 480 to 483 nm at pH 7.4 by spectrophotometric method
16HBE14o- = assay: Cytotoxicity against human 16HBE14o- cells assessed as cell viability incubated for 48 hrs by MTT assay; format: cell-based; conditions: 36 h, in the assay text read “36 hrs” for “48 hrs”
In short: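 Cells were plated and grown 48 h at 37 °C, 5% CO2, in DMEM with 10% FBS. They were then given graded ligand concentrations for 36 h and treated with MTT (5 mg/ml) for 4 h in the dark. Formazan was dissolved in DMSO and absorbance read at 577 nm. IC50 was taken from a sigmoidal dose–response fit; three independent experiments.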

U-87 MG = assay: Antiproliferative activity against human U87 cells assessed as reduction in cell viability […] by MTT assay; format: functional, cell-based, U-87MG ATCC
HeLa [8] = assay: Downregulation of hTERT mRNA expression in human HeLa cells at 5 to 20 uM by qRT-PCR analysis; format: functional, cell-based; conditions: dose 5-20 µM
In short: (§2)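 HeLa cells were treated with graded compound concentrations, then incubated 36 h. RNA was extracted with Trizol/chloroform, reverse transcribed and quantified by qRT-PCR. GAPDH served as internal control, with relative expression by the ΔΔCt method; three independent experiments, mean ± SD.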

Quadruplex DNA [9] = assay: Binding affinity to telomeric Htg24 G-quadruplex DNA (unknown origin) assessed as fluorescence quantum yield by fluorescence spectrophotometric method; format: nucleic-acid assay
In short: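 Fluorescence quantum yield determined against fluorescein (Φ = 0.95) in 1% NaOH ethanol. Five increasing ligand concentrations added to fixed DNA, with absorbance and emission recorded for each.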

HeLa [10] = assay: Downregulation of hTERC mRNA expression in human HeLa cells at 5 to 20 uM by qRT-PCR analysis; format: functional, cell-based; conditions: dose 5-20 µM; in short: as §2
HeLa [11] = assay: Antiproliferative activity against human HeLa cells assessed as reduction in cell viability […] by MTT assay; format: functional, cell-based
HeLa [12] = assay: Induction of cellular senescence in human HeLa cells assessed as positive SA-beta-Gal cells at 0.5 to 4 uM incubated for 18 days by inverted fluorescence microscopic analysis; format: functional, cell-based; conditions: dose 0.5-4 µM, time 18.0 day
In short: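 HeLa cells were exposed to compound for 18 days, with drug-containing medium replaced every three days. Cells were then fixed 15 min at room temperature and stained for β-galactosidase at 37 °C overnight. Stained cells were examined under an inverted microscope.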

Quadruplex DNA [13] = assay: Displacement of 2-((E)-4-(Dimethylamino)styryl)-1-methyl-4-((Z)-(3-(3-morpholinopropyl)benzo[d]thiazol-2(3H)-ylidene)methyl)quinolin-1-ium iodide from telomeric Htg24 G4 quadruplex DNA in human U87 cells assessed as decrease in fluorescence intensity at 5 to 20 uM by competition binding assay; format: cell-based; conditions: dose 5-20 µM
In short: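 Live U87 cells were stained with probe at 5 μM plus DAPI and co-treated with BRACO19 at 5, 10, 15 or 20 μM. Confocal imaging used excitation at 488 or 571 nm for the probe and 402 nm for DAPI. Nuclear spot intensity was compared across concentrations.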

SMILES | Kb (Quadruplex DNA [1]) | Kb (rRNA) | Kb (DNA) | Kb (Quadruplex DNA [2]) | Kb (Quadruplex DNA [3]) | solubility [4] | Activity (Quadruplex DNA [6]) | Activity (HeLa [8]) | Activity (HeLa [10]) | also measured
CSc1ccc(/C=C/c2cc(/C=C3\Sc4ccccc4N3CCCN3CCC(C)CC3)c3ccccc3[n+]2C)cc1.[I-] | 689000 M⁻¹ | 787000 M⁻¹ | 755000 M⁻¹ | 650000 M⁻¹ | 766000 M⁻¹ | 98.4 µM | – | – | – | –
CC1CCN(CCCN2/C(=C/c3cc(/C=C/c4ccc(N(C)C)cc4)[n+](C)c4ccccc34)Sc3ccccc32)CC1.[I-] | – | 840000 M⁻¹ | – | – | – | 105 µM | Active | Active | Active | Activity (Quadruplex DNA [5]): 648 nm; IC50 (HepG2): 11 µM; IC50 (MCF7): 12.6 µM; IC50 (PC-3): 14.6 µM; Activity (Quadruplex DNA [7]): 165 nm; IC50 (16HBE14o-): 34.8 µM; IC50 (U-87 MG): 14.7 µM; Activity (Quadruplex DNA [9]): 0.317; IC50 (HeLa [11]): 21.2 µM
CC1CCN(CCCN2/C(=C/c3cc(/C=C/c4ccc(N(c5ccccc5)c5ccccc5)cc4)[n+](C)c4ccccc34)Sc3ccccc32)CC1.[I-] | 722000 M⁻¹ | – | 154000 M⁻¹ | 785000 M⁻¹ | 907000 M⁻¹ | 77.2 µM | – | – | – | –
CC1CCN(CCCN2/C(=C/c3cc(/C=C/c4ccc(O)cc4)[n+](C)c4ccccc34)Sc3ccccc32)CC1.[I-] | – | – | – | – | 550000 M⁻¹ | 147 µM | – | – | – | –
C[n+]1c(/C=C/c2ccc(O)cc2)cc(/C=C2\Sc3ccccc3N2CCCN2CCOCC2)c2ccccc21.[I-] | – | – | – | 965000 M⁻¹ | – | 167 µM | – | – | – | –
C[n+]1c(/C=C/c2ccc(N(c3ccccc3)c3ccccc3)cc2)cc(/C=C2\Sc3ccccc3N2CCCN2CCOCC2)c2ccccc21.[I-] | 490000 M⁻¹ | – | 272000 M⁻¹ | 523000 M⁻¹ | 645000 M⁻¹ | 70.7 µM | – | – | – | –
CSc1ccc(/C=C/c2cc(/C=C3\Sc4ccccc4N3CCCN3CCOCC3)c3ccccc3[n+]2C)cc1.[I-] | 325000 M⁻¹ | 764000 M⁻¹ | 657000 M⁻¹ | 301000 M⁻¹ | 486000 M⁻¹ | 87.3 µM | inactive | inactive | inactive | IC50 (HepG2): 96.5 µM; IC50 (MCF7): 105 µM; IC50 (PC-3): 91.1 µM; IC50 (16HBE14o-): 58 µM; IC50 (U-87 MG): 96.8 µM; IC50 (HeLa [11]): 90.3 µM
CC1CCN(CCCN2/C(=C/c3cc(/C=C/c4ccc(C#N)cc4)[n+](C)c4ccccc34)Sc3ccccc32)CC1.[I-] | 902000 M⁻¹ | 786000 M⁻¹ | – | 957000 M⁻¹ | 983000 M⁻¹ | 82.7 µM | – | – | – | –
CN(C)c1ccc(Nc2c3ccc(NC(=O)CCN4CCCC4)cc3nc3cc(NC(=O)CCN4CCCC4)ccc23)cc1 | – | – | – | – | – | – | Active | Active | Active | Activity (HeLa [12]): Active; Activity (Quadruplex DNA [13]): Active
C[n+]1c(/C=C/c2ccc(C#N)cc2)cc(/C=C2\Sc3ccccc3N2CCCN2CCOCC2)c2ccccc21.[I-] | 505000 M⁻¹ | 501000 M⁻¹ | 379000 M⁻¹ | 722000 M⁻¹ | 443000 M⁻¹ | 83 µM | – | – | – | –
